# Assay results as given in ChEMBL document CHEMBL3120072, “Alkynyl-coumarinyl ethers as MAO-B inhibitors” (Bioorg Med Chem, 2014).
# How the values were obtained:
# [1] = target: T1, Amine oxidase [flavin-containing] A (Homo sapiens, UniProt P21397); test: Inhibition of human recombinant MAO-A expressed in baculovirus infected insect cells assessed as hydrogen peroxide production using p-tyramine as substrate incubated for 30 mins prior to substrate addition measured for 45 mins by Amplex Red monoamine oxidase assay
# T1 sequence (P21397 whole entry): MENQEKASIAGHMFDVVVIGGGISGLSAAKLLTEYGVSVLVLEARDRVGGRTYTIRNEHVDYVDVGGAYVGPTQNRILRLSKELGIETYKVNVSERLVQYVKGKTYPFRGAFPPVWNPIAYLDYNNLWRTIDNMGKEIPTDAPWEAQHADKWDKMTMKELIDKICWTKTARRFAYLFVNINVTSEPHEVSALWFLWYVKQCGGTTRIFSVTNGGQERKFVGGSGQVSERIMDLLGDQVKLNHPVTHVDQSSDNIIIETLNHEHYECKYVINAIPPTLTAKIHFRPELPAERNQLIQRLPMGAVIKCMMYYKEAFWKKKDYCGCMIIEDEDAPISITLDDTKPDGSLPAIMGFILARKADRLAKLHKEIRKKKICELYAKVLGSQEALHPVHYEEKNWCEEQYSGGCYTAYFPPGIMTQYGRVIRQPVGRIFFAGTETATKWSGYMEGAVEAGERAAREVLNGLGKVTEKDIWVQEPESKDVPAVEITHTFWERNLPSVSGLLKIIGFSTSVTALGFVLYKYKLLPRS
# Procedure, shortened: (§1)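 Human recombinant enzyme in 50 mM sodium phosphate pH 7.4. Test compound in DMSO preincubated with enzyme for 30 min at room temperature. Reaction started with p-tyramine (final 150 µM) plus Amplex Red/HRP and kept in the dark. Resorufin fluorescence (ex 544, em 590 nm) read over 45 min. IC50 values from three experiments.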
# Homo sapiens = species on record: Homo sapiens; test: Selectivity ratio of IC50 for human recombinant MAO-A to IC50 for human recombinant MAO-B
# Procedure, shortened: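 Ratio calculated as IC50 (MAO-A) divided by IC50 (MAO-B), from Amplex Red assays with p-tyramine on human recombinant enzymes.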
# [2] = target: T2, Amine oxidase [flavin-containing] B (Homo sapiens, UniProt P27338); test: Inhibition of human recombinant MAO-B expressed in baculovirus infected insect cells assessed as hydrogen peroxide production using p-tyramine as substrate incubated for 30 mins prior to substrate addition measured for 45 mins by Amplex Red monoamine oxidase assay; procedure, shortened: as §1
# T2 sequence (P27338 whole entry): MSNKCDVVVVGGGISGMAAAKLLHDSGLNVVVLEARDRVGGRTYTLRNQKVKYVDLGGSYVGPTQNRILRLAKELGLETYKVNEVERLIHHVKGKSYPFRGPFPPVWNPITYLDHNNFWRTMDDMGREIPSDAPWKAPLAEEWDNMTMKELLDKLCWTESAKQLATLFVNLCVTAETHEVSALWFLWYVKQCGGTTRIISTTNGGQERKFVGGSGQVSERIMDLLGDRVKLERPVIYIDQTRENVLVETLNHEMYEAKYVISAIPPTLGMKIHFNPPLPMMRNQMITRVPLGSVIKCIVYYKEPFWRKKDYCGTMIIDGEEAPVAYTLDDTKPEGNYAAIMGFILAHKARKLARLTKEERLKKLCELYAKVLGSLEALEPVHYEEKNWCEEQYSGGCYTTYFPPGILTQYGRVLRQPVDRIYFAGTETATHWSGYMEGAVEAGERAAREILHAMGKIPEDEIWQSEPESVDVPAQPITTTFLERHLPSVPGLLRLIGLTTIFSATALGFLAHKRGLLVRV
# [3] = Lipophilicity, log D of the compound at pH 7.4 by HPLC analysis; format: physicochemical; details: buffer
# Procedure, shortened: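 Retention-based HPLC on a C18 column at 40 °C and 0.8 mL/min. Linear gradient with 10 mM ammonium acetate. UV read at 254 nm. Atenolol, metoprolol, diltiazem, labetalol and triphenylene used as references. Compounds injected from DMSO solutions (0.5 mg/mL) in duplicate.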
# [4] = target: T2, Amine oxidase [flavin-containing] B; test: Reversible inhibition of human MAO-B using p-tyramine as substrate at IC80 incubated for 1 hr prior to increasing substrate concentration measured for 5 hrs by fluorescence analysis
# Procedure, shortened: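 Human MAO-B preincubated 1 h with inhibitor at about its IC80. Reaction started with p-tyramine (10 µM). After 22 min, substrate raised to a final 1 mM. Recovery of activity followed by fluorescence over 5 h.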
SMILES,IC50 [1] [nM],Ratio IC50 (Homo sapiens),IC50 [2] [nM],logD [3],inhibition (INH) [4]
COC(=O)c1cc2cc(OC/C=C(\C)CCC=C(C)C)ccc2oc1=O,> 10000,> 31,325,,
C#CCCCOc1ccc2cc(C(=O)O)c(=O)oc2c1,> 10000,,> 10000,,
C#CCNCCOc1ccc2cc(C(=O)OC)c(=O)oc2c1,2680,7,377,0.5,
C#CCCCOc1ccc2oc(=O)c(C(=O)OC)cc2c1,> 10000,> 7,1440,,
C#CCCCCOc1ccc2oc(=O)c(C(=O)c3ccc(OC)cc3)cc2c1,> 10000,,> 10000,,
C#CCCCCOc1ccc2c(c1)NC(=O)CC2,> 10000,> 190,52.6,1.6,
C#CCCCCOc1ccc2oc(=O)c(NC(C)=O)cc2c1,> 10000,> 400,24.7,2.4,
C#CCCCOc1ccc2cc(C(=O)Nc3ccc(F)cc3)c(=O)oc2c1,> 10000,,> 10000,,
COC(=O)c1cc2cc(OCCc3ccc(Cl)cc3)ccc2oc1=O,> 10000,> 83,120,,
COC(=O)c1cc2cc(OCc3cccc(Cl)c3)ccc2oc1=O,> 10000,> 320,31.5,,
C#CCCCOc1ccc2cc(C(=O)OC)c(=O)oc2c1,953,12,82.4,,
C[C@H](NCc1ccc(OCc2cccc(F)c2)cc1)C(N)=O [SAFINAMIDE],,,,,Active
C#CCCCOc1ccc2cc(C(=O)N3CCN(C(=O)OC(C)(C)C)CC3)c(=O)oc2c1,> 10000,,10000,,
C#CCCCOc1ccc2cc(C(=O)c3ccc(OC)cc3)c(=O)oc2c1,> 10000,> 19,535,3.1,
C#CCCCCOc1ccc2oc(=O)c(C(=O)OC)cc2c1,> 10000,> 81,123,,
C#CCCCCOc1ccc2cc(C(=O)c3ccc(OC)cc3)c(=O)oc2c1,> 10000,> 150,67.1,3.5,
C#CCOc1ccc2cc(C(=O)OC)c(=O)oc2c1,1570,1,1790,,
C#CCNCCOc1ccc2ccc(=O)oc2c1,10000,12,852,,
C#CCCCCOc1ccc2cc(-c3ccc(OC)cc3)c(=O)oc2c1,> 10000,> 3400,2.96,4.3,Active
C#CCCCOc1ccc2ccc(=O)oc2c1,3520,38,91.8,,
COC(=O)c1cc2ccc(OC/C=C(\C)CCC=C(C)C)cc2oc1=O,10000,130,78.9,,
C#CCCCOc1cccc2cc(C(=O)OC)c(=O)oc12,> 10000,,> 10000,,

# Other lines, results leading:
IC50 [1] [nM],Ratio IC50 (Homo sapiens),IC50 [2] [nM],logD [3],inhibition (INH) [4],SMILES
66.1,75,0.875,4.2,,CCCCCCOc1ccc2cc(C(=O)OC)c(=O)oc2c1
74.8,53,1.41,3.9,,COC(=O)c1cc2ccc(OCCc3ccc(Cl)cc3)cc2oc1=O
9.64,7,1.41,2.5,Active,C#CCCCCOc1ccc2cc(C(=O)OC)c(=O)oc2c1
930,21,43.6,,,C#CCCCOc1ccc2cc(NC(C)=O)c(=O)oc2c1
367,140,2.62,,,C#CCCCCOc1ccc2ccc(=O)oc2c1
62.7,5,13.5,,,CC(=O)Nc1cc2ccc(OCc3cccc(Cl)c3)cc2oc1=O
59.9,78,0.77,,,C#CCCCCOc1ccc2c(C)cc(=O)oc2c1
818,3,258,,,C#CCCOc1ccc2cc(C(=O)OC)c(=O)oc2c1
77.2,130,0.588,3.2,,COC(=O)c1cc2ccc(OCc3cccc(F)c3)cc2oc1=O
553,30,18.2,,,C#CCCCOc1ccc2c(C)cc(=O)oc2c1
66.8,2,41.7,,,C#CCCCCOc1ccc2cc(NC(C)=O)c(=O)oc2c1
